A selection: hits, their analogues and other compounds. The true share with any hit is near 4%.
Ecoli rRNA inh: reduced GFP signal of wild-type E. coli, primary screen, bacterial rRNA inhibitor project, GFP/RFP fluorescence, OD600, single point; 350,000 compounds, 1.6% hits; GFP signal change (wild-type ribosome), % (no concentration beside the values); E. coli WT GFP vs humanized-ribosome RFP mutants, 24 h; active compounds read low; DMSO median 0, no signal -100; AID 720706, 2013;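 active means significant combined selectivity score with lowered wild-type GFP, culture density cut under 30%, mutant RFP and density less affected; inactive means any of these conditions unmet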
FGF22 binding: binders of human FGF22 protein, primary screen, FGF22 synaptogenesis inhibitor project, biophysical, thermal shift, single point. activity (Tm shift, normalised), % at 9.99 µM. 340,000 compounds, 1.5% hits. Fibroblast growth factor 22 (Homo sapiens), Q9HCT0. AID 651658, 2012. recombinant FGF22 thermal shift, SYPRO orange fluorescence; percent of sucrose octasulfate shift, DMSO zero;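 active means mean Tm shift, scaled 0 neutral to 100 positive control, at about 1.3% or above, every replicate too, limit read from the data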
Target sequence (Q9HCT0 whole entry, looked up): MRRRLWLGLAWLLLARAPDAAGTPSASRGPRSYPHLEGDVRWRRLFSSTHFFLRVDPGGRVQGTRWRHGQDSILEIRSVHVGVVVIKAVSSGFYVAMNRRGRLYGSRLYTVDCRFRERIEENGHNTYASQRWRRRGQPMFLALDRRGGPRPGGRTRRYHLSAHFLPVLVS
E-selectin induc: E-selectin induction in HUVECs, primary screen, imaging, HUVEC, immunofluorescence imaging, single point; P16581; normalized: neutral wells 0, TNF-alpha wells 100; activation, % at 7.58 µM; 260,000 compounds, 0.37% hits;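 active means mean E-selectin-positive cell signal at least 10% of the positive control, reached in at least 60% of replicates, without over 20% cell loss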
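Read-out basis: % PE-positive cells; Test system: HUVEC primary endothelial cells; Technique: immunofluorescence imaging; Dosing: single-point compound dose.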
Statin myotox sup: suppressors of statin myotoxicity in C2C12 myotubes, primary screen, cell-based, single point, plate reader. C2C12 myotubes + simvastatin, ATP luminescence, 48 h; scaled: DMSO 0, geranylgeraniol control 100. rescue of ATP level, % at 7.49 µM. 330,000 compounds, 0.78% hits;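 active means mean ATP rescue above about 67%, or every replicate alone reaching that limit, limit read from the data, passing the limit was not always enough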;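 further: myotubes were challenged with 10 µM simvastatin during compound exposure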
SIRT5 block: SIRT5 desuccinylase inhibitors, primary screen, biochemical, fluorescence imaging, single point, set 5 | NAD-dependent protein deacylase sirtuin-5, mitochondrial (Homo sapiens), Q9NXA8 | Purified SirT5, succinyl-peptide AMC, trypsin-coupled fluorescence | inhibition, % at 15 µM | 330,000 compounds, 1.1% hits; in the data active means inhibition above about 15%
Target sequence (Q9NXA8 whole entry, looked up): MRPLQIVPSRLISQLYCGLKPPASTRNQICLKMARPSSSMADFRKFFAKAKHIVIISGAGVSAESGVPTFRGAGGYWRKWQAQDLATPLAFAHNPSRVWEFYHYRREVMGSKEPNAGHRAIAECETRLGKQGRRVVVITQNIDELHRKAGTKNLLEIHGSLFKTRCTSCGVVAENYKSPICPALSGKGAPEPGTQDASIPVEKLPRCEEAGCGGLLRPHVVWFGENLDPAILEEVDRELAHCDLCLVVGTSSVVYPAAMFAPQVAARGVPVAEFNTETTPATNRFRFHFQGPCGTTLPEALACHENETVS
FN deposition inh: inhibitors of fibronectin matrix deposition, primary screen, AH1F cells, Alexa488-fibronectin fluorescence, plate reader; inhibition, % at 12.6 µM; 350,000 compounds, 0.086% hits; AH1F fibroblasts, overnight;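 active means mean inhibition across replicates of 30% or more, regardless of how many single replicates reach that level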;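 further: positive control wells lacked labelled fibronectin entirely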
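Assay system: AH1F fibroblasts assembling fluorescent fibronectin matrix; Amount: 10000 AH1F cells per well; Buffer or medium: DMEM, 2% serum; Probe or stimulus: Alexa488-fibronectin, 24 nM final in well; Doses: single compound dose, delivered by pin transfer; Incubation: 1 h adhesion, overnight exposure; Measured by: fluorescence 485/525 nm; Read-out: fibronectin deposition inhibition.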
* marks the source's active call; other numbers are inactive results; nt = not tested or not shown.

SMILES	Ecoli rRNA inh	FGF22 binding	E-selectin induc	Statin myotox sup	SIRT5 block	FN deposition inh
CCc1cccc(NC(=O)CCc2c(C)nn(-c3ccc(N4CCCCC4)nn3)c2C)c1	-32.3*	0.0	0.1	1.5	-2.1	-4.2
O=C(CN(c1ccc2c(c1)OCCO2)S(=O)(=O)c1ccccc1)N1CCN(Cc2ccccc2)CC1	-14.4	43.5*	nt	3.0	0.7	1.8
COCCN(C[C@H]1[C@H](c2ccccc2)[C@@H](CO)N1C(=O)C1CC1)C(C)=O	-1.0	0.1	-0.2	-8.0	0.3	-26.2
Cc1noc(C)c1S(=O)(=O)Nc1ccc2c(c1)C(=O)N([C@H](C)CO)C[C@H](C)[C@H](CN(C)S(=O)(=O)c1cccs1)O2	-3.6	0.0	-0.2	0.4	-5.0	nt
CN1CCN(C(=O)C[C@@H]2C=C[C@@H](NC(=O)Cc3ccccn3)[C@@H](CO)O2)CC1	3.7	-0.1	0.4	-7.0	1.1	1.2
O=C(COc1ccc(Br)cc1)NNC(=O)c1cc(S(=O)(=O)N2CCOCC2)ccc1Cl	-19.4*	0.2	nt	3.2	-1.9	9.1
CCOc1ccc(CNn2nnnc2N)cc1	nt	nt	nt	118.7*	nt	6.0
Cc1noc(C)c1NC(=O)N1C[C@@H](O)COC[C@@H]2O[C@@H](CC(=O)N[C@@H]3CCN(Cc4ccccc4)C3)CC[C@H]21	-1.5	nt	nt	nt	nt	-4.2
NCCCn1c(C(=O)c2cc(Cl)c(N)c(Cl)c2)c2ccccc2[n+]1[O-]	-2.7	-0.1	0.4	3.9	40.3*	-10.2
N#C/C(=N\Nc1cc(Cl)cc(Cl)c1)c1nnc2n1CCCCC2	-17.1	43.2*	nt	4.3	0.4	4.1
COc1cccc(/C=N\NC(=O)Cn2nnc3ccccc32)c1O	-20.4*	-0.3	nt	nt	-1.1	5.9
COc1ccc(C(=O)NC(=S)Nc2ccccc2[N+](=O)[O-])cc1OC	0.2	0.3	0.0	nt	-4.2	7.1
COC(=O)[C@H](Cc1c[nH]c2ccccc12)NC(=O)NCc1ccc(OC)c(OC)c1	-2.3	-0.2	-0.1	2.8	30.0*	0.0
COCC(=O)N1CC2(C1)[C@H](c1ccc(-c3ccc(F)cc3)cc1)[C@H](CO)N2C(=O)C1CC1	0.3	0.0	-0.3	nt	-2.0	nt
O=C(O)C1CCCCC1C(=O)Nc1ccc(S(=O)(=O)N2CCCC2)cc1 (centres undefined)	14.4	nt	-0.1	25.5	16.5*	4.2
O=S(=O)(N[C@H]1CC[C@H](CCn2cc(C3(O)CCCC3)nn2)O[C@H]1CO)c1ccccc1	2.0	0.0	-1.9	7.7	-0.5	nt
COc1ccccc1C1CCN(Cc2ccccc2)CC1	3.1	-0.1	-0.1	-0.1	-2.4	-3.3
NS(=O)(=O)c1cccc(NC(=O)CSc2n[nH]c(-c3ccccc3Br)n2)c1	-2.7	1.9*	nt	-2.5	-2.3	0.9
CCCNC(=O)N(C)C[C@@H]1Oc2ncc(C#C[C@@H](C)O)cc2C(=O)N([C@@H](C)CO)C[C@H]1C	2.7	0.0	0.4	nt	0.1	-1.2
CS(=O)(=O)N(CC(=O)N1CCN(Cc2ccccc2)CC1)c1cccc(F)c1	4.2	-0.2	nt	-4.4	19.2*	-7.2
CN1CCN(C(=O)/C(=C/c2ccc(F)cc2)c2ccsc2)CC1	5.0	42.9*	nt	nt	-7.2	4.5
Cc1cccc(-c2ccc([C@H]3[C@H](CO)N4CCCCN(S(=O)(=O)c5ccccc5C)C[C@@H]34)cc2)c1	-38.6*	-0.6	-0.8	nt	5.6	nt
Cc1ccc(S(=O)(=O)Nc2ccc3c(c2)C(=O)N([C@@H](C)CO)C[C@H](C)[C@@H](CN(C)C(=O)c2ccncc2)OCCCC[C@@H](C)O3)cc1	0.3	-0.2	nt	45.6	nt	-4.4
C[C@@H]1CN([C@@H](C)CO)C(=O)c2cccc(NC(=O)Nc3ccccc3)c2O[C@@H]1CN(C)Cc1ccc(-c2ccccc2)cc1	2.4	0.2	nt	-6.7	1.2	nt
Cc1nn(-c2ccccc2)c(N)c1N=Nc1cccnc1	-22.1*	-1.4	0.0	nt	0.3	-1.2
SMILES	Ecoli rRNA inh	FGF22 binding	E-selectin induc	Statin myotox sup	SIRT5 block	FN deposition inh
CCCCN(CCCC)S(=O)(=O)c1c(C)[nH]c(=O)[nH]c1=O	4.5	0.3	6.2	nt	22.0*	3.2
Cc1ccc2c(c1)N(CC(=O)NCCc1c[nH]c3ccccc13)C(=O)CO2	nt	nt	nt	79.7*	nt	nt
CSc1nnc(-c2ccccc2)c(=O)[nH]1	nt	nt	nt	96.7*	nt	nt
C[C@@H]1CN([C@H](C)CO)C(=O)Cc2cc(NC(=O)Nc3ccc(C(F)(F)F)cc3)ccc2O[C@@H]1CN(C)C(=O)NC1CCCCC1	1.2	nt	9.7	-77.5	nt	nt
O=C(C[C@@H]1C=C[C@@H](NC(=O)C2CC2)[C@@H](CO)O1)NCCCN1CCOCC1	2.1	0.7	0.1	9.0	-2.2	nt
C[C@@H]1CCCCO[C@@H](CN(C)Cc2ccc(C(=O)O)cc2)[C@H](C)CN([C@H](C)CO)C(=O)c2cc(N(C)C)ccc2O1	3.4	nt	0.1	-29.9	nt	-1.5
O=C(Nc1cc(Cl)ccc1Cl)c1ccco1	7.6	-0.1	nt	5.5	2.3	4.8
O=C(c1cc(Cl)nc2ccccc12)N(Cc1nnc(-c2ccc(Cl)cc2)o1)C1CC1	-27.4*	0.1	-1.7	-24.2	-0.8	9.1
Cc1noc(C)c1NC(=O)Nc1cccc2c1O[C@@H](CN(C)C(=O)Nc1cccc3ccccc13)[C@@H](C)CN([C@H](C)CO)C2=O	-6.9	-0.2	-0.3	-7.0	3.7	nt
CO[C@@H]1CN(C)C(=O)c2cc(NS(C)(=O)=O)ccc2OC[C@@H](C)N(C(=O)C2CCCCC2)C[C@@H]1C	-3.4	-0.1	-0.1	8.8	-2.9	-16.8
COc1ccc(N/N=C(\C#N)C(=O)NCCc2ccc(OC)c(OC)c2)cc1	-38.5*	0.2	2.3	23.3	-0.3	-4.7
COCC#Cc1ccc2c(c1)O[C@H](CN(C)S(=O)(=O)c1ccc(F)cc1)[C@@H](C)CN([C@@H](C)CO)S2(=O)=O	-0.9	-0.5	-0.4	11.2	3.9	nt
C[C@H]1CN([C@@H](C)CO)C(=O)c2cc(NC(=O)c3ccncc3)ccc2O[C@@H]1CN(C)S(=O)(=O)c1ccc(Cl)cc1	-3.0	-0.1	-0.1	-25.1	0.5	1.8
C=CCOC(=O)C1=C(C)NC(=O)NC1C1CC=CCC1 (centres undefined)	nt	nt	nt	117.1*	nt	nt
C[C@@H]1CN([C@@H](C)CO)C(=O)c2cc(NC(=O)Cc3ccccc3)ccc2O[C@H]1CN(C)Cc1ccc(Oc2ccccc2)cc1	0.7	0.1	0.1	-22.9	11.0	11.8
Cc1ccc(-c2csc(NC(=O)CCNC(=O)c3ccco3)n2)cc1	-35.5*	-0.2	2.9	nt	-0.5	1.8
CO[C@@H]1CN(C)C(=O)c2cc(NC(=O)c3ccccc3)ccc2OC[C@H](C)N(CC2CC2)C[C@@H]1C	-1.6	nt	0.6	14.4	nt	nt
O=C(COC(=O)CNC(=O)c1ccc(Br)o1)Nc1ccc2c(c1)OCCO2	nt	nt	nt	141.2*	nt	nt

Source: PubChem BioAssay
